The source made the active and inactive calls. The rule behind the calls is not given here.
Experiments:
[1] = target: T1, Protein kinase C (PKC) (Homo sapiens) (UniProt O94806+P41743+P17252+P05129+Q05655+P05771+Q05513+Q02156+P24723+Q15139+Q04759); assay: Inhibition of PKC activation in PMA-treated human fibroblasts assessed as inhibition of translocation to plasma membrane at 0.2 uM pretreated for 1 hr followed by 15 mins challenged with PMA by Western blot/densitometric analysis
Procedure, shortened: (§1)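 Primary human dermal fibroblasts in 10% FBS DMEM, pretreated 1 h at 37 °C with compound (ethanol vehicle, 0.2–2 range), then 100 nM PMA for 15 min. Controls received 0.005% ethanol ± PMA. 10 µg membrane protein on 10% SDS-PAGE/PVDF, probed with anti-PKC; densitometry. IC50 derived from the inhibition curve.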

[2] = target: T1, Protein kinase C (PKC) (Homo sapiens); assay: Inhibition of PKC activation in PMA-treated human fibroblasts assessed as inhibition of translocation to plasma membrane at 2 uM pretreated for 1 hr followed by 15 mins challenged with PMA by Western blot/densitometric analysis; procedure, shortened: as §1
[3] = target: T1, Protein kinase C (PKC) (Homo sapiens); assay: Inhibition of PKC activation in human U87MG cells assessed as inhibition of translocation to plasma membrane at 2 uM after 24 hrs by Western blot/densitometric analysis; type: cell-based; conditions: U-87MG ATCC
Procedure, shortened: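 U87MG cells (4 × 10^5) cultured in DMEM high glucose/10% FBS, treated 24 h at 37 °C; controls received 0.005% ethanol. Means ± S.D. of three experiments, Student's t-test.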

[4] = target: Protein kinase C (PKC); assay: Inhibition of PKC activation in PMA-treated human fibroblasts assessed as inhibition of translocation to plasma membrane cells pretreated for 1 hr followed by 15 mins challenged with PMA by Western blot/densitometric analysis; procedure, shortened: as §1
[5] = target: T1, Protein kinase C (PKC) (Homo sapiens); assay: Inhibition of PKC activation in PMA-treated human fibroblasts assessed as decrease in Raf phosphorylation at 2 uM pretreated for 1 hr followed by 15 mins challenged with PMA by Western blot/densitometric analysis
Procedure, shortened: (§2)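 Primary human dermal fibroblasts, 5 × 10^5 cells seeded in DMEM/10% FBS; after 24 h, compound (ethanol vehicle) in 10% FBS DMEM for 1 h at 37 °C, then 100 nM PMA for 15 min. Controls received 0.005% ethanol ± PMA. Cells sonicated; 25 µg total lysate run on 10% SDS-PAGE, blotted to PVDF and probed with phospho-specific antibodies; densitometry.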

[6] = test system: U-87 MG; assay: Inhibition of human U87MG cell migration assessed as reduction in wound size at 2 uM pretreated for 48 hrs measured after 30 hrs of scratching by scratch migration assay relative to control; type: functional, U-87MG ATCC
Procedure, shortened: (§3)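 U87MG cells (8 × 10^4) pretreated 48 h in 10% FBS DMEM, ethanol-only controls. Wound width photographed under phase contrast at 0, 6, 24 and 30 h post-scratch.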

[7] = Suppression of PKC delta mRNA expression in PMA-treated human fibroblasts at 2 uM pretreated for 1 hr followed by 15 mins challenged with PMA by RT-PCR analysis; type: functional, cell-based; conditions: Fibroblast
Procedure, shortened: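 Fibroblasts pretreated 1 h, then 100 nM PMA for 15 min. RNA taken for real-time PCR of PKCα and PKCδ with SYBR Green and 0.2 µM primers. Cycling: 95 °C for 3 min, then 40 cycles of 95 °C 10 s / 58 °C 30 s; specificity checked by melting curve. Means ± S.D. of four experiments, Student's t-test.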

[8] = target: T1, Protein kinase C (PKC) (Homo sapiens); assay: Inhibition of PKC activation in PMA-treated human fibroblasts assessed as decrease in MEK phosphorylation at 2 uM pretreated for 1 hr followed by 15 mins challenged with PMA by Western blot/densitometric analysis; procedure, shortened: as §2
[9] = test system: U-87 MG; assay: Inhibition of human U87MG cell migration at 2 uM pretreated for 48 hrs measured after 6 to 30 hrs of scratching by scratch migration assay relative to control; type: functional, cell-based; conditions: U-87MG ATCC; procedure, shortened: as §3
[10] = Antitumor activity against human U87MG cells assessed as reduction in [3H]thymidine incorporation at 2 uM after 24 hrs by beta counting; type: functional, U-87MG ATCC; set-up: scale not given: the % may be the effect or the level left
Procedure, shortened: (§4)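 [3H]thymidine incorporation in U87MG cells: 4 × 10^4 cells plated, treated 24 h or 48 h; […] [3H]thymidine added for final 4 h at 37 °C; radioactivity counted in trichloroacetic acid-insoluble material by β-counter. Means ± S.D. of four experiments.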

[11] = target: T1, Protein kinase C (PKC) (Homo sapiens); assay: Inhibition of PKC activation in PMA-treated human fibroblasts assessed as decrease in FAK phosphorylation at 2 uM pretreated for 1 hr followed by 15 mins challenged with PMA by Western blot/densitometric analysis; procedure, shortened: as §2
[12] = target: T1, Protein kinase C (PKC) (Homo sapiens); assay: Inhibition of PKC activation in PMA-treated human fibroblasts assessed as decrease in ERK1/2 phosphorylation at 2 uM pretreated for 1 hr followed by 15 mins challenged with PMA by Western blot/densitometric analysis; procedure, shortened: as §2
[13] = Antitumor activity against human U87MG cells assessed as reduction in [3H]thymidine incorporation at 2 uM after 48 hrs by beta counting; type: functional, U-87MG ATCC; set-up: scale not given: the % may be the effect or the level left; procedure, shortened: as §4

inhibition [1] [%] | inhibition [2] [%] | inhibition [3] | SMILES | also measured
35 | 64 |  | CCCCCC(=O)OC[C@H]1O[C@@H](OC(CO)CO)[C@H](O)[C@@H](O)[C@H]1O | 
 |  | inactive | CCCCCCCCCC(=O)OC[C@H]1O[C@@H](OC(CO)CO)[C@H](O)[C@@H](O)[C@H]1O | 
23 | 99 | 58% | CC(C)CC(=O)OC[C@H]1O[C@@H](OC(CO)CO)[C@H](O)[C@@H](O)[C@H]1O | IC50 [4]: 0.48 µM; inhibition [5]: Active; inhibition at 2 µM [6]: 16%; Activity [7]: Active; inhibition [8]: Active; inhibition [9]: Active; Activity [10]: 25%; inhibition [11]: Active; inhibition [12]: Active; Activity [13]: 30%
27 | 50 |  | OCC(CO)O[C@@H]1O[C@H](CO)[C@H](O)[C@H](O)[C@H]1O | 
38 | 52 |  | O=C(CC1CCCCC1)OC[C@H]1O[C@@H](OC(CO)CO)[C@H](O)[C@@H](O)[C@H]1O | 

— ChEMBL document CHEMBL1770116, “Glycoglycerolipid analogues inhibit PKC translocation to the plasma membrane and downstream signaling pathways in PMA-treated fibroblasts and human glioblastoma cells, U87MG” (Eur J Med Chem, 2011)
